Experimental data: article PMC2896288 (Journal of molecular biology, 2010)
Values belong to the molecule of their own block, whether it stands above or below them.

What was measured:
[1] = biological target: human Mcl-1 (residues 172-327), c-myc tagged (human) (UniProt Q07820); test: fluorescence polarisation
[2] = biological target: human Bcl-xL (residues 1-209), c-myc tagged (human) (UniProt Q07817); test: fluorescence polarisation
[3] = biological target: human Mcl-1 (residues 172-327) (Homo sapiens, UniProt Q07820); test: Fluorescence polarization competition binding assay, Mcl-1; details: FP competition binding assay
Outline: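 c-myc-tagged human Mcl-1 (172-327) from E. coli BL21(DE3), TEV-cleaved from MBP, at 50 nM. Serially diluted unlabelled 23-residue peptides are premixed with Mcl-1 first. FITC-Bim-BH3 (10 nM) is then added and mixed overnight at 37 °C, returned to room temperature and anisotropy read. Buffer: phosphate, pH 7.8. Ki from complete competitive binding model fitting five parameters, Bim Kd fixed 1 nM; unlabelled Bim-BH3 reference; ≥2 experiments, SD.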

[4] = biological target: human Bcl-xL (residues 1-209) (Homo sapiens, UniProt Q07817); test: Fluorescence polarization competition binding assay, Bcl-xL; details: FP competition binding assay
Bcl-xL = Bcl-xL (Homo sapiens, UniProt Q07817); test: Yeast surface display binding, soluble Bcl-xL; details: yeast cells displaying the peptide titrated with soluble Bcl-xL
Outline: (§1)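 EBY100 yeast displaying the BH3 peptide as Aga2p fusion with C-terminal FLAG tag, incubated with c-myc-tagged pro-survival protein. Expression is read by anti-FLAG/FITC and binding by anti-c-myc/PE. Cells are gated by forward scatter on a FACScan flow cytometer, typically 10,000 events analysed.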

Mcl-1 = Mcl-1 (Homo sapiens, UniProt Q07820); test: Yeast surface display binding, soluble Mcl-1; details: yeast cells displaying the peptide titrated with soluble Mcl-1
Outline: as §1

[5] = biological target: T1, human Bcl-w (residues 1-164), c-myc tagged (human), Q92843; test: SEC; details: remark: other sources report otherwise
T1 chain: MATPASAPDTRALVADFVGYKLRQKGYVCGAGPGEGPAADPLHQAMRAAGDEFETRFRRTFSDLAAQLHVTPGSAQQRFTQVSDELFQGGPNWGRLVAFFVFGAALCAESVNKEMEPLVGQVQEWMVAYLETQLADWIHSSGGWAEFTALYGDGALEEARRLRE

Chain of human Mcl-1 (residues 172-327), c-myc tagged (human) (Q07820 172-327): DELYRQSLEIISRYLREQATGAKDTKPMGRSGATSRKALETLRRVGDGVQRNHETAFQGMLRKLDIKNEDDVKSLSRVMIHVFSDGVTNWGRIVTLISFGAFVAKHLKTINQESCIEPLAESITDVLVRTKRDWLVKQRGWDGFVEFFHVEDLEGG
Chain of human Mcl-1 (residues 172-327) (Q07820 172-327): as above
Chain of Mcl-1 (Q07820 172-327): as above
Chain of human Bcl-xL (residues 1-209), c-myc tagged (human) (Q07817 1-209): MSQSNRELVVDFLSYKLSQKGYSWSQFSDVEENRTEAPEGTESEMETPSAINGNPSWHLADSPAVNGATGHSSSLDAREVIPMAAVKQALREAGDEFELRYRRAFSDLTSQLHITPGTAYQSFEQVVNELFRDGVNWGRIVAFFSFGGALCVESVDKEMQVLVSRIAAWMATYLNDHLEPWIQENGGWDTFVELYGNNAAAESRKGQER
Chain of Bcl-xL (Q07817 1-209): as above
Chain of human Bcl-xL (residues 1-209) (Q07817 1-209): as above

Ki [1]: 2 nM
Molecule: unlabeled Bim-BH3 peptide (23-residue synthetic peptide)

Ki [2]: 30 nM
Ki [1]: < 0.1 nM
Molecule: Bim-BH3 with a Phe4aVal mutation (synthetic peptide)

increase of affinity for Mcl-1 relative to Bim-BH3 [3]: more than 10 fold
reduction of affinity for Bcl-xL relative to Bim-BH3 [4]: ~30 fold
Molecule: CC[C@H](C)[C@H](NC(=O)[C@H](CCCNC(=N)N)NC(=O)[C@H](CCCNC(=N)N)NC(=O)[C@H](CC(C)C)NC(=O)[C@H](CCC(=O)O)NC(=O)[C@H](CCC(N)=O)NC(=O)[C@H](C)NC(=O)[C@@H](NC(=O)[C@H](Cc1c[nH]c2ccccc12)NC(=O)[C@@H](NC(=O)[C@H](CCC(=O)O)NC(=O)[C@@H]1CCCN1C(=O)[C@H](CCCNC(=N)N)NC(C)=O)[C@@H](C)CC)[C@@H](C)CC)C(=O)NCC(=O)N[C@@H](CC(=O)O)C(=O)N[C@@H](CCC(=O)O)C(=O)N[C@H](C(=O)N[C@@H](CC(N)=O)C(=O)N[C@@H](C)C(=O)N[C@@H](Cc1ccc(O)cc1)C(=O)N[C@@H](Cc1ccc(O)cc1)C(=O)N[C@@H](C)C(=O)N[C@@H](CCCNC(=N)N)C(N)=O)C(C)C [Phe4aVal mutation in Bim-BH3]

dissociation constant, yeast-displayed peptide, Bcl-xL (Bcl-xL): low nanomolar range
dissociation constant, yeast-displayed peptide, Mcl-1 (Mcl-1): low nanomolar range
Molecule: Bim-BH3: peptide derived from the BH3 region of human Bim; N-acetylated, C-amidated 23-mer in solution assays

oligomeric fraction [5]: 58%
B1: human Bcl-w (residues 1-164), c-myc tagged, Q92843 1-164 (domain or fragment)
chain: T1 chain
